This passage reports IC50, EC50 and Kd results from ChEMBL document CHEMBL1145604, “Fragment-based discovery of hepatitis C virus NS5b RNA polymerase inhibitors” (Bioorg Med Chem Lett, 2008).

A short description of experiment [1]: Inhibition of HCV NS5b RNA polymerase assessed as [3H]UTP incorporation into RNA. On the set-up: species or system Hepacivirus hominis. In a few lines: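 NS5B570n-BK (200 nM) with poly-A:oligo U₁₆ template:primer (8.4 µg/mL), 2.1 µCi tritiated UTP, 1 µM ATP, CTP, GTP in 40 mM Tris-HCl pH 8.0, NaCl, 4 mM DTT, 4 mM MgCl₂; compound serially diluted in DMSO. 2 h at 30 °C, TCA stop, filtration, scintillation counting. IC50 from duplicate means.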

A further experiment relates to Hepatitis C virus. The experiment can be described thus: Antiviral activity against Hepatitis C virus by replicon assay. It is filed as functional, organism-based, Hepacivirus hominis. On the technique in general: Replicon systems follow genome replication, usually without infectious particles.
A short description of experiment [2]: Binding affinity to HCV NS5b RNA polymerase by SPR assay. On the set-up: species or system Hepacivirus hominis.

Consider `C[C@@H]1C[C@H](C)CN(C(=O)c2cc(Br)ccc2NC(=O)CCC(=O)N2CCOCC2)C1`, for which the IC50 in experiment [1] was determined as 0.25 µM. In the experiment on Hepatitis C virus, this compound came in with a 50% effective concentration (EC50) of 7.4 µM.

Regarding `C[C@@H]1C[C@H](C)CN(C(=O)c2cc(Br)ccc2NC(=O)CCC(N)=O)C1`, the half-maximal inhibitory concentration (IC50) in experiment [1] was determined as 4.3 µM. This compound also returned a dissociation constant (Kd) in experiment [2] of 9.4 µM.

Turning to `C[C@@H]1C[C@H](C)CN(C(=O)c2cc(Br)ccc2NC(=O)CCC(=O)c2cccnc2)C1`, in experiment [1], the IC50 worked out at 0.59 µM. Besides, the EC50 in the experiment on Hepatitis C virus was 7.9 µM. The same compound yielded a Kd in experiment [2] of 1.04 µM.

For `C[C@@H]1C[C@H](C)CN(C(=O)c2cc(Br)ccc2NC(=O)CCCC(=O)O)C1`, the IC50 in experiment [1] came to 9 µM.

`C[C@@H]1C[C@H](C)CN(C(=O)c2cc(Br)ccc2NC(=O)CCC(=O)N(C)C)C1`: in experiment [1], the IC50 is 0.4 µM. Besides, it took 6.1 µM to reach a half-maximal effect in the experiment with Hepatitis C virus (EC50). Besides, binding in experiment [2] was put at a Kd of 0.3 µM.

`C[C@@H]1C[C@H](C)CN(C(=O)c2cc(Br)ccc2NC(=O)CCC(=O)c2ccccn2)C1`: in experiment [1], the concentration for half-maximal inhibition (IC50) is 0.54 µM. Besides, the Kd in experiment [2] stood at 1.85 µM.

`C[C@@H]1C[C@H](C)CN(C(=O)c2cc(Br)ccc2NC(=O)CCC(=O)O)C1`: the half-inhibitory concentration (IC50) in experiment [1] stood at 1 µM. In the experiment on Hepatitis C virus, this compound gave a concentration giving a half-maximal response (EC50) of 22.8 µM.

Take `C[C@@H]1C[C@H](C)CN(C(=O)c2cc(Br)ccc2NC(=O)NCC(=O)N(C)C)C1`: the IC50 in experiment [1] came out at 0.6 µM. Moreover, the response in the experiment on Hepatitis C virus was half-maximal at 5.6 µM (EC50). This compound had a dissociation constant Kd in experiment [2] of 0.46 µM.

As for `Nc1ccc(Br)cc1C(=O)Nc1ccccc1Cl`, in experiment [1], the IC50 is 178 µM.

With `CC(C)NC(=O)c1cc(Br)ccc1NC(=O)CCC(=O)O`, in experiment [1], the half-inhibitory concentration (IC50) is more than 500 µM.

As to `C[C@@H]1C[C@H](C)CN(C(=O)c2cc(Br)ccc2NC(=O)[C@@H]2C[C@@H](O)CN2C(=O)c2ccco2)C1`, the half-maximal inhibitory concentration (IC50) in experiment [1] was found to be 1.03 µM. For the same compound, the EC50 with Hepatitis C virus stood at 3.7 µM. Also, in experiment [2], binding was characterised by a dissociation constant (Kd) of 0.15 µM.

As for `Nc1ccc(Br)cc1C(=O)NCc1ccccc1`, the IC50 in experiment [1] is more than 500 µM.

Take `CC(=O)Nc1ccc(Br)cc1C(=O)N1C[C@H](C)C[C@H](C)C1`: the IC50 in experiment [1] was 11 µM. In addition, in experiment [2], binding was put at a Kd of 1.7 µM.

For `Nc1ccc(Br)cc1C(=O)N1CCCC1`, the 50% inhibitory concentration (IC50) in experiment [1] is more than 500 µM.

On to `Nc1ccc(Br)cc1C(=O)N1CCOCC1`, for which the half-maximal inhibitory concentration (IC50) in experiment [1] is more than 500 µM.

On to `C[C@@H]1CN(C(=O)c2cc(Br)ccc2N)C[C@H](C)O1`, for which, in experiment [1], the IC50 amounted to 190 µM. Further, the Kd in experiment [2] stood at 36 µM.

On to `O=C(O)CCC(=O)Nc1ccc(Br)cc1C(=O)NCC1CCCCC1`, for which, in experiment [1], the IC50 is more than 500 µM.

As for `C[C@@H]1C[C@H](C)CN(C(=O)c2cc(Br)ccc2NC(=O)[C@@H]2CCCN2C(=O)c2cccnc2)C1`, the IC50 in experiment [1] was determined as 0.35 µM. This compound also showed an EC50 in the experiment on Hepatitis C virus of 12.9 µM. Also, the Kd in experiment [2] amounted to 1.28 µM.

As to `O=C(O)CCC(=O)Nc1ccc(Br)cc1C(=O)N1CCSCC1`, in experiment [1], the IC50 is 533 µM.

For `CC1CCCN(C(=O)c2cc(Br)ccc2N)C1` (stereo not given), the IC50 in experiment [1] turned out to be 170 µM. For the same compound, the Kd in experiment [2] is 192 µM.

As for `COC(=O)CCC(=O)Nc1ccc(Br)cc1C(=O)N1C[C@H](C)C[C@H](C)C1`, the IC50 in experiment [1] stood at 2.1 µM.

Consider `C[C@@H]1C[C@H](C)CN(C(=O)c2cc(Br)ccc2NC(=O)CNC(=O)c2cccnc2)C1`, for which, in experiment [1], the half-maximal inhibitory concentration (IC50) worked out at 0.43 µM. A half-maximal response in the experiment on Hepatitis C virus (EC50) required 5.7 µM. The compound also came in with a dissociation constant Kd in experiment [2] of 0.57 µM.

`C[C@@H]1C[C@H](C)CN(C(=O)c2cc(Br)ccc2NC(=O)CCC(=O)c2cccs2)C1`: the IC50 in experiment [1] is 0.44 µM. Besides, the response in the experiment with Hepatitis C virus was half-maximal at 4.3 µM (EC50). In addition, the equilibrium dissociation constant (Kd) in experiment [2] is 0.97 µM.

Consider `C[C@@H]1C[C@H](C)CN(C(=O)c2cc(Br)ccc2N)C1`, for which the half-maximal inhibitory concentration (IC50) in experiment [1] was 17 µM.

Regarding `C[C@@H]1C[C@H](C)CN(C(=O)c2cc(Br)ccc2NC(=O)CNC(=O)c2ccco2)C1`, the 50% inhibitory concentration (IC50) in experiment [1] is 0.25 µM. The concentration for a half-maximal effect (EC50) with Hepatitis C virus stood at 8.7 µM. The Kd in experiment [2] came to 1.02 µM.

Regarding `Nc1ccc(Br)cc1C(=O)N1CCCCC1`, the IC50 in experiment [1] is more than 500 µM.

For the compound `Nc1ccc(Br)cc1C(=O)N1CCc2ccccc2C1`, the IC50 in experiment [1] worked out at 132 µM. In experiment [2], this compound yielded an equilibrium dissociation constant (Kd) of 210 µM.

`C[C@@H]1C[C@H](C)CN(C(=O)c2cc(Br)ccc2NC(=O)NCc2ccc(N(C)C)cc2)C1`: in experiment [1], the IC50 was 1 µM. This compound also registered an EC50 with Hepatitis C virus of 4.9 µM. The compound further came in with a Kd in experiment [2] of 0.8 µM.

As to `C[C@@H]1C[C@H](C)CN(C(=O)c2cc(Br)ccc2NC(=O)CNC(=O)c2ccccc2)C1`, in experiment [1], the concentration for half-maximal inhibition (IC50) was found to be 0.13 µM. This compound displayed a concentration for a half-maximal effect (EC50) in the experiment on Hepatitis C virus of 5.5 µM. In addition, in experiment [2], the Kd was determined as 0.54 µM.

`Cc1cnc(CNC(=O)Nc2ccc(Br)cc2C(=O)N2C[C@H](C)C[C@H](C)C2)cn1`: in experiment [1], the IC50 turned out to be 0.36 µM. The same compound yielded a half-maximal effective concentration (EC50) in the experiment with Hepatitis C virus of 6.9 µM. In experiment [2], this compound returned a dissociation constant (Kd) of 0.35 µM.

Consider `C[C@@H]1C[C@H](C)CN(C(=O)c2cc(Br)ccc2NC(=O)CC(=O)N(C)C)C1`, for which the IC50 in experiment [1] came out at 11 µM.

`Cc1cc(CNC(=O)Nc2ccc(Br)cc2C(=O)N2C[C@H](C)C[C@H](C)C2)nn1C`: the IC50 in experiment [1] came to 0.17 µM. Also, the 50% effective concentration (EC50) in the experiment with Hepatitis C virus amounted to 4.6 µM. In experiment [2], this compound came in with a Kd of 0.37 µM.

As to `C[C@@H]1C[C@H](C)CN(C(=O)c2cc(Br)ccc2NS(C)(=O)=O)C1`, the IC50 in experiment [1] was 7.5 µM.

As usually defined, the IC50 is the concentration that gives 50% inhibition. A word on the EC50: it is the concentration giving half of the maximal effect. One may read the Kd as the equilibrium constant for the complex coming apart. A low value points to tighter binding.
